Experimental data: ChEMBL document CHEMBL1155040, “Potency and selectivity of trifluoroacetylimino and pyrazinoylimino nicotinic insecticides and their fit at a unique binding site niche” (J Med Chem, 2008)
Converted amounts (≈) assume the structure as drawn.

Experiments:
[1] = tested on: Musca domestica; experiment: Insecticidal activity against houseflies; format: functional
Outline: (§1)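 Adult female houseflies were dosed by intrathoracic injection or topical application, either without or with topical pretreatment with the P450 inhibitor synergist O-propyl O-(2-propynyl)phenylphosphonate (100 µg/g) before the test chemical. Where no LD50 was obtained, percent mortality at the indicated dose is given.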

[2] = (§2) Displacement of [3H]IMI from nAChR in Drosophila brain
Outline: (§3)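 IC50 (nM, ± SD) for displacing [³H]IMI binding to native nAChR from Drosophila brain.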

[3] = tested on: Musca domestica; experiment: Insecticidal activity against intrathoracically dosed houseflies at >10 um/g; format: functional; outline: as §1
[4] = target: Neuronal acetylcholine receptor subunit alpha-4 (Gallus gallus, UniProt P09482+P09484); experiment: Displacement of [3H]nicotine from chick alpha4beta2 nAChR
Outline: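 Radioligand displacement used [³H]nicotine with chick α4β2 nAChR. Values are IC50 ± SD in nM.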

[5] = tested on: Mus musculus; experiment: Toxicity in Swiss Webster mouse at >24 mg/kg, ip; format: organism-based; conditions: in vivo
Outline: (§4)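 Male albino Swiss-Webster mice (25-30 g) were dosed intraperitoneally. Results are LD50 in mg/kg, or percent lethality at the indicated dose, which was the maximum allowed by solubility in the vehicle.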

[6] = Toxicity in ip dosed Swiss Webster mouse; format: organism-based; conditions: in vivo; outline: as §4
[7] = Displacement of [3H]IMI from peach-potato aphid alpha2/rat beta2 nAChR hybrid recombinant receptor
[8] = tested on: Culex quinquefasciatus; experiment: Mosquito Larvicidal activity against premethrin-resistant fourth instar Culex quinquefasciatus Marin after 24 hrs; format: functional
Outline: (§5)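 Larvicidal test on fourth-instar Culex quinquefasciatus, using the susceptible CQ1 colony and the permethrin-resistant Marin colony, with 24 h exposure.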

[9] = tested on: Culex quinquefasciatus; experiment: Mosquito Larvicidal activity against premethrin-susceptible fourth instar Culex quinquefasciatus CQ1 after 24 hrs; format: functional; conditions: CQ1, 24 h; outline: as §5
[10] = tested on: Mus musculus; experiment: Toxicity in Swiss Webster mouse at >36 mg/kg, ip; format: organism-based; conditions: in vivo; outline: as §4
[11] = Lipophilicity, log P of the compound; format: physicochemical; conditions: octanol/water
[12] = tested on: Drosophila; experiment: as §2; conditions: concentration not given here; outline: as §3

Sequence of Neuronal acetylcholine receptor subunit alpha-4 (P09482 whole entry, one chain of several): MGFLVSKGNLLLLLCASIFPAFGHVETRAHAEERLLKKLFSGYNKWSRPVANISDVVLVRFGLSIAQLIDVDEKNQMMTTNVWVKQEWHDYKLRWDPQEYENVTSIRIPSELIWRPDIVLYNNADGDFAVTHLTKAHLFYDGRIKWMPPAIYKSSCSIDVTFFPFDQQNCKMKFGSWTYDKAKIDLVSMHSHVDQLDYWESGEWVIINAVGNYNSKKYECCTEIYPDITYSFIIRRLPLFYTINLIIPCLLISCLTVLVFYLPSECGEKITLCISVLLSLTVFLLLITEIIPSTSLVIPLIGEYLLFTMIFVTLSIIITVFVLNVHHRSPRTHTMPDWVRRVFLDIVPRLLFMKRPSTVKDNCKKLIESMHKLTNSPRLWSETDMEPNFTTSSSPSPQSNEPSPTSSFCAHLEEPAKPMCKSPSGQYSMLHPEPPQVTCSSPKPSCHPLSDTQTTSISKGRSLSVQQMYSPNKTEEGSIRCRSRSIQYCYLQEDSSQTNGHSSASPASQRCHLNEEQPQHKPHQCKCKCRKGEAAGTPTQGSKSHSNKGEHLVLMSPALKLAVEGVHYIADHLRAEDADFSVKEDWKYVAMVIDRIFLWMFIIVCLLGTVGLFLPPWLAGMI

ClC1=C(Cl)[C@]2(Cl)[C@@H]3[C@@H]4C[C@@H]([C@H]5O[C@@H]45)[C@@H]3[C@@]1(Cl)C2(Cl)Cl [DIELDRIN]
LD50 [1]: 0.75 mg/kg

CNC(=O)Oc1ccccc1OC(C)C [PROPOXUR]
LD50 [1]: 23 mg/kg

O=C(/N=c1\sccn1Cc1ccc(Cl)nc1)c1ccccc1
IC50 [2]: 121 nM | LD50 [1]: > 10 mg/kg | Activity [3]: 0%

O=C(/N=c1\sccn1Cc1ccc(Cl)nc1)c1ccccn1
IC50 [2]: 13 nM | LD50 [1]: > 10 mg/kg | Activity [3]: 0%

Clc1ccc(C(c2ccc(Cl)cc2)C(Cl)(Cl)Cl)cc1 [CHLOROPHENOTHANE]
LD50 [1]: 14 mg/kg

O=C(/N=c1\sccn1Cc1ccc(Cl)nc1)c1ccc(Cl)nc1
IC50 [2]: 41 nM | LD50 [1]: > 10 mg/kg | Activity [3]: 0%

O=C(/N=c1\sccn1Cc1ccc(Cl)nc1)c1cnccn1
IC50 [4]: 900 nM | IC50 [2]: 1.5 nM | Activity [5]: 0% | LD50 [6]: > 24 mg/kg | IC50 [7]: 720 nM | LD50 [1]: > 10 mg/kg | Activity [3]: 0%

CCOP(=S)(OCC)Oc1nc(Cl)c(Cl)cc1Cl [CHLORPYRIFOS]
LD50 [1]: 2.1 mg/kg

CC1(C)C(C=C(Cl)Cl)C1C(=O)OCc1cccc(Oc2ccccc2)c1 (stereo unspecified) [PERMETHRIN]
LC50 [8]: 0.16 µg/mL (≈ 0.409 µM) | LC50 [9]: 0.005 µg/mL (≈ 0.0128 µM)

O=C(/N=c1\sccn1Cc1ccc(Cl)nc1)C(F)(F)F
IC50 [4]: 500 nM | IC50 [2]: 3.1 nM | Activity [10]: 0% | LD50 [6]: > 36 mg/kg | LC50 [8]: 0.024 µg/mL (≈ 0.0746 µM) | IC50 [7]: 280 nM | LD50 [1]: 0.75 mg/kg | LC50 [9]: 0.012 µg/mL (≈ 0.0373 µM)

N#C/N=C1\SCCN1Cc1ccc(Cl)nc1 [THIACLOPRID]
IC50 [4]: 860 nM | IC50 [2]: 2.7 nM | logP [11]: 1.26 | LD50 [6]: 28 mg/kg | IC50 [7]: 11 nM | LD50 [1]: > 10 mg/kg | Activity [3]: 19%

O=[N+]([O-])/N=C1\NCCN1Cc1ccc(Cl)nc1 [IMIDACLOPRID]
IC50 [4]: 2600 nM | IC50 [2]: 4.3 nM | LD50 [6]: 45 mg/kg | IC50 [7]: 3.6 nM | LD50 [1]: > 10 mg/kg | Activity [3]: 0%

O=C(/N=c1\sccn1Cc1ccc(Cl)nc1)c1ccncc1
IC50 [2]: 10 nM | LD50 [1]: > 10 mg/kg | Activity [3]: 0%

O=C(/N=c1\sccn1Cc1ccc(Cl)nc1)c1ccc(Cl)cc1
IC50 [2]: > 30000 nM | inhibition [12]: 10% | LD50 [1]: > 10 mg/kg | Activity [3]: 0%

O=C(/N=c1\[nH]ccn1Cc1ccc(Cl)nc1)C(F)(F)F
IC50 [2]: 7.7 nM | LD50 [1]: > 10 mg/kg

O=C(/N=c1\sccn1Cc1ccc(Cl)nc1)c1cccnc1
IC50 [2]: 4.8 nM | LD50 [1]: > 10 mg/kg | Activity [3]: 0%

CCOP(=S)(OCC)Oc1ccc([N+](=O)[O-])cc1 [PARATHION]
LD50 [1]: 1.3 mg/kg
